“And” between values parts separate entries of the source, which are not always exact repeats. Equal entries are not always repeated.
How the values were obtained:
[1] = biological target: T1, Ornithine decarboxylase (Rattus norvegicus, UniProt P09057); assay: (§1) In vitro inhibitory activity against Ornithine Decarboxylase (ODC) isolated from the livers of thioactamide treated rats.; format: functional, tissue-based, Liver
T1 sequence (P09057 whole entry): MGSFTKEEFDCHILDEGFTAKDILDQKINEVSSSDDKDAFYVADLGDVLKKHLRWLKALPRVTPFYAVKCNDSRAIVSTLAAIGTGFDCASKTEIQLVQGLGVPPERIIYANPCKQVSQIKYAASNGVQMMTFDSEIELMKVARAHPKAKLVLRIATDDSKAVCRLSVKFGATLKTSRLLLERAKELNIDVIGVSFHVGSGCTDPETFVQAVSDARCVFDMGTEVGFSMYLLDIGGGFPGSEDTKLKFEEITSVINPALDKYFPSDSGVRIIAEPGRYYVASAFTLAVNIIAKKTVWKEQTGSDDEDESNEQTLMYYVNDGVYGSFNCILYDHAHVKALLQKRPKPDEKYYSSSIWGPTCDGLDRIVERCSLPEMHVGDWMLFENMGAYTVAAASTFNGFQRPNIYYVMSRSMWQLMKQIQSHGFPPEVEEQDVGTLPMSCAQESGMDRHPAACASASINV
Procedure, shortened: (§2)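 ODC was partially purified from livers of rats injected with thioacetamide (100 mg/kg), with specific activity 0.2 nmol/min per mg protein. Activity was measured in vitro across inhibitor concentrations. Ki was obtained by replotting apparent Km against inhibitor concentration.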

[2] = biological target: T2, Ornithine decarboxylase (Rattus norvegicus) (UniProt P09057); assay: In vivo inhibitory activity against Ornithine Decarboxylase (ODC) in H-35 hepatoma cells; format: functional; design: unit not given here
T2 sequence (whole entry): T1 sequence (P09057 whole entry)

[3] = biological target: T2, Ornithine decarboxylase (Rattus norvegicus); assay: In vivo inhibitory activity against Ornithine Decarboxylase (ODC) in rats; format: functional, organism-based; design: concentration or dose not given beside the values
[4] = species: Rattus norvegicus; assay: Effect on 1,4-Dimethylputrescine content of (-) isomer Dexamethasone treated rats after 4 hour; format: functional
Procedure, shortened: (§3)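 Female Wistar rats (100-130 g) were pretreated with dexamethasone or thioacetamide, and the analogue was given ip in saline-buffered solution. Liver was sampled 1 h or 3-4 h later. Free polyamines and analogue were measured in perchloric extracts. Polyamines are expressed as % of the inducer-treated liver content. Analogue is expressed as % of the total injected per g liver (10 ± 0.5 μmol). Mean ± SD, three experiments in duplicate.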

[5] = species: Rattus norvegicus; assay: Effect on spermidine content of Thioacetamide treated rats after 3 hr; format: functional; procedure, shortened: as §3
[6] = species: Rattus norvegicus; assay: Effect on spermine content of (+) isomer Dexamethasone treated rats after 1 hour; format: functional; procedure, shortened: as §3
[7] = species: Rattus norvegicus; assay: Effect on spermine content of Thioacetamide treated rats after 3 hr; format: functional; procedure, shortened: as §3
[8] = species: Rattus norvegicus; assay: Effect on spermine content of meso isomer Dexamethasone treated rats after 1 hour; format: functional; procedure, shortened: as §3
[9] = species: Rattus norvegicus; assay: Effect on spermidine content of meso isomer Dexamethasone treated rats after 1 hour; format: functional; procedure, shortened: as §3
[10] = species: Rattus norvegicus; assay: Effect on spermidine content of Thioacetamide treated rats after 1 hr; format: functional; procedure, shortened: as §3
[11] = species: Rattus norvegicus; assay: Effect on spermidine content of Dexamethasone treated rats.; format: functional; procedure, shortened: as §3
[12] = species: Rattus norvegicus; assay: Effect on 1,4-Dimethylputrescine content of Thioacetamide treated rats after 3 hr; format: functional; procedure, shortened: as §3
[13] = species: Rattus norvegicus; assay: Effect on spermine content of (+) isomer Dexamethasone treated rats after 4 hour; format: functional; procedure, shortened: as §3
[14] = species: Rattus norvegicus; assay: Effect on spermine content of meso isomer Dexamethasone treated rats after 4 hour; format: functional; procedure, shortened: as §3
[15] = species: Rattus norvegicus; assay: Effect on 1,4-Dimethylputrescine content of Thioacetamide treated rats after 1 hr; format: functional; procedure, shortened: as §3
[16] = species: Rattus norvegicus; assay: Effect on spermine content of (-) isomer Dexamethasone treated rats after 4 hour; format: functional; procedure, shortened: as §3
[17] = species: Rattus norvegicus; assay: Effect on 1,4-Dimethylputrescine content of (+) isomer Dexamethasone treated rats after 1 hour; format: functional; procedure, shortened: as §3
[18] = species: Rattus norvegicus; assay: Effect on spermidine content of (-) isomer Dexamethasone treated rats after 1 hour; format: functional; procedure, shortened: as §3
[19] = species: Rattus norvegicus; assay: Effect on 1,4-Dimethylputrescine content of meso isomer Dexamethasone treated rats after 1 hour; format: functional; procedure, shortened: as §3
[20] = species: Rattus norvegicus; assay: Effect on putrescine content of Thioacetamide treated rats.; format: functional; procedure, shortened: as §3
[21] = species: Rattus norvegicus; assay: Effect on putrescine content of (+) isomer Dexamethasone treated rats after 4 hour; format: functional; procedure, shortened: as §3
[22] = species: Rattus norvegicus; assay: Effect on spermine content of (-) isomer Dexamethasone treated rats after 1 hour; format: functional; procedure, shortened: as §3
[23] = species: Rattus norvegicus; assay: Effect on putrescine content of (+) isomer Dexamethasone treated rats after 1 hour; format: functional; procedure, shortened: as §3
[24] = species: Rattus norvegicus; assay: Effect on spermine content of Dexamethasone treated rats.; format: functional; procedure, shortened: as §3
[25] = species: Rattus norvegicus; assay: Effect on 1,4-Dimethylputrescine content of (-) isomer Dexamethasone treated rats after 1 hour; format: functional; procedure, shortened: as §3
[26] = species: Rattus norvegicus; assay: Effect on putrescine content of meso isomer Dexamethasone treated rats after 4 hour; format: functional; procedure, shortened: as §3
[27] = species: Rattus norvegicus; assay: Effect on spermidine content of Thioacetamide treated rats.; format: functional; procedure, shortened: as §3
[28] = species: Rattus norvegicus; assay: Effect on putrescine content of Thioacetamide treated rats after 3 hr; format: functional; procedure, shortened: as §3
[29] = species: Rattus norvegicus; assay: Effect on spermidine content of (+) isomer Dexamethasone treated rats after 4 hour; format: functional; procedure, shortened: as §3
[30] = species: Rattus norvegicus; assay: Effect on spermine content of Thioacetamide treated rats after 3 hour; format: functional; procedure, shortened: as §3
[31] = species: Rattus norvegicus; assay: Effect on spermine content of Thioacetamide treated rats after 1 hr; format: functional; procedure, shortened: as §3
[32] = species: Rattus norvegicus; assay: Effect on spermine content of Thioacetamide treated rats.; format: functional; procedure, shortened: as §3
[33] = species: Rattus norvegicus; assay: Effect on 1,4-Dimethylputrescinecontent of (+) isomer Dexamethasone treated rats after 4 hour; format: functional; procedure, shortened: as §3
[34] = species: Rattus norvegicus; assay: Effect on putrescine content of (-) isomer Dexamethasone treated rats after 1 hour; format: functional; procedure, shortened: as §3
[35] = species: Rattus norvegicus; assay: Effect on putrescine content of Dexamethasone treated rats.; format: functional; procedure, shortened: as §3
[36] = species: Rattus norvegicus; assay: Effect on spermidine content of meso isomer Dexamethasone treated rats after 4 hour; format: functional; procedure, shortened: as §3
[37] = species: Rattus norvegicus; assay: Effect on spermidine content of (-) isomer Dexamethasone treated rats after 4 hour; format: functional; procedure, shortened: as §3
[38] = species: Rattus norvegicus; assay: Effect on putrescine content of (-) isomer Dexamethasone treated rats after 4 hr; format: functional; procedure, shortened: as §3
[39] = species: Rattus norvegicus; assay: Effect on putrescine content of meso isomer Dexamethasone treated rats after 1 hour; format: functional; procedure, shortened: as §3
[40] = species: Rattus norvegicus; assay: Effect on spermidine content of (+) isomer Dexamethasone treated rats after 1 hour; format: functional; procedure, shortened: as §3
[41] = species: Rattus norvegicus; assay: Effect on 1,4-Dimethylputrescine content of meso isomer Dexamethasone treated rats after 4 hour; format: functional; procedure, shortened: as §3
[42] = as §1; format: functional, tissue-based, Rattus norvegicus, Liver; procedure, shortened: as §2

CN(C)CCCCN
Ki [1]: 3 mM
Activity [2]: 68
Inhibition [3]: 60%

CC(N)CCC(C)N (stereo unspecified) [listing 1 of 2 here]
Activity [2]: 90
Inhibition [3]: 93%

NCCCCN [PUTRESCINE]
Ki [1]: 3.3 mM
Activity [2]: 90
Inhibition [3]: 55%

CC(N)CCC(C)N (racemic)
Activity [2]: 91
Inhibition [3]: 96%

CC(N)C(C)CCN (mixture of isomers)
Ki [1]: 3.8 mM
Activity [2]: 75
Inhibition [3]: 70%

CC(N)CCC(C)N (single isomer, unassigned; (+))
Activity [2]: 96
Inhibition [3]: 98%

CC(N)CCC(C)N (stereo unspecified) [listing 2 of 2 here]
Polyamine content [4]: 40 nM/g
Polyamine content [5]: 2400 nM/g and 1475 nM/g and 2500 nM/g
Polyamine content [6]: 1930 nM/g
Polyamine content [7]: 3000 nM/g and 2350 nM/g
Polyamine content [8]: 2060 nM/g
Polyamine content [9]: 1920 nM/g
Polyamine content [10]: 1870 nM/g and 1950 nM/g and 2800 nM/g
Polyamine content [11]: 2300 nM/g
Polyamine content [12]: 1550 nM/g and 900 nM/g and 1150 nM/g
Polyamine content [13]: 1800 nM/g
Polyamine content [14]: 2250 nM/g
Polyamine content [15]: 2700 nM/g and 1850 nM/g and 2800 nM/g
Polyamine content [16]: 2220 nM/g
Polyamine content [17]: 1800 nM/g
Polyamine content [18]: 1280 nM/g
Polyamine content [19]: 1640 nM/g
Polyamine content [20]: 1370 nM/g
Polyamine content [21]: 660 nM/g
Polyamine content [22]: 2240 nM/g
Polyamine content [23]: 60 nM/g
Polyamine content [24]: 2170 nM/g
Polyamine content [25]: 1640 nM/g
Polyamine content [26]: 890 nM/g
Polyamine content [27]: 2680 nM/g
Polyamine content [28]: 290 nM/g and 510 nM/g and 410 nM/g
Polyamine content [29]: 850 nM/g
Polyamine content [30]: 2600 nM/g
Polyamine content [31]: 2600 nM/g and 2500 nM/g and 2350 nM/g
Polyamine content [32]: 2400 nM/g
Polyamine content [33]: 400 nM/g
Polyamine content [34]: 100 nM/g
Polyamine content [35]: 980 nM/g
Polyamine content [36]: 2280 nM/g
Polyamine content [37]: 2080 nM/g
Polyamine content [38]: 580 nM/g
Polyamine content [39]: 160 nM/g
Polyamine content [40]: 2180 nM/g
Polyamine content [41]: 50 nM/g

CC(CN)C(C)CN (mixture of isomers)
Ki [42]: 1 mM

CC(N)CC(C)CN (mixture of isomers)
Ki [1]: 2.9 mM
Activity [2]: 85
Inhibition [3]: 76%

CC(N)CCC(C)N (single isomer, unassigned; (-))
Activity [2]: 97
Inhibition [3]: 97%

CNCCCCNC
Activity [2]: 72
Inhibition [3]: 30%
